Results from article PMC8359806 (Science translational medicine, 2020).

Columns and labels:
apoC-III = apoC-III (Homo sapiens, UniProt P02656); format: biochemical; conditions: 33 μM apoC-III added to pooled human HTG plasma (TG=360 mg/dL) with LPL
In short: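 Pooled human HTG plasma (TG=360 mg/dL) was incubated with LPL and test compound at 0–100 μM (0–0.47 mg/mL), with or without 33 μM apoC-III. Reference conditions were LPL alone and LPL with apoC-III. Lipolysis was read as NEFA generation, measured enzymatically. Results are the mean of triplicates ± S.D. (two-way ANOVA, Bonferroni post-test).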

lipoprotein lipase (LPL) = assay: Ex vivo TG lipolysis; format: biochemical; conditions: human apoC-II-deficient plasma (TG=1711 mg/dL) with added LPL
In short: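 Human apoC-II-deficient plasma (TG=1711 mg/dL) was spiked with LPL plus test compound at the indicated concentrations or at 10 μM. LPL activity was read as NEFA generation, measured enzymatically. Results are the mean of triplicates ± S.D. (two-way ANOVA, Bonferroni post-test), or N=8 at 10 μM (Mann-Whitney).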

Sequence of apoC-III (P02656 21-99): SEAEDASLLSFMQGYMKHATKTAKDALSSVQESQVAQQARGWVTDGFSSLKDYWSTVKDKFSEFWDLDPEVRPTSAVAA

| Substance | inhibition of ex vivo lipolysis of TG (apoC-III) | stimulation of ex vivo lipolysis (lipoprotein lipase (LPL)) |
| --- | --- | --- |
| apoC-III: apolipoprotein C-III, inhibits LPL | approximately 40% |  |
| TYLPAVDEKLRDLYSKSTAAMSTYTGIFTDQVLSVLKGEE [RCH2] |  | only partial activity |
